Legend:
[1] = test system: Vero; assay: Cytotoxicity against Vero cells; type: cell-based; details: Chlorocebus sabaeus
How it was run: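 Confluent Vero monolayers in 96-well trays, DMEM with 10% calf serum, exposed in triplicate to 1–500 µM for 48 h at 37 °C. Cells then fixed with 3.7% formaldehyde, rinsed and examined visually. IC50 taken as the concentration causing about 50% loss of monolayer.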

[2] = Binding affinity to DNA by methyl green/DNA displacement assay; details: Homo sapiens
[3] = test system: Neutrophil; assay: Apoptotic activity in human blood neutrophils after 72 hrs; type: functional; design: concentration or dose not given beside the values
How it was run: (§1)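 Neutrophils (>98% pure) isolated from peripheral blood of healthy donors by dextran sedimentation and discontinuous plasma Percoll gradients. Cultured at 37 °C, 5% CO2 in RPMI 1640 with 10% autologous platelet-rich-plasma-derived serum. Compound given at 50 µM in DMSO; controls were untreated cells and 0.01% DMSO. Apoptosis scored by May-Grunwald Giemsa morphology, 500 cells/slide, at 0–72 h. Mean ± SD, n = 3-5.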

[4] = Partition coefficient, log P of the compound; type: physicochemical; details: octanol/water
[5] = test system: Neutrophil; assay: Apoptotic activity in human blood neutrophils after 48 hrs; type: functional; design: concentration or dose not given beside the values; how it was run: as §1
[6] = test system: Neutrophil; assay: Apoptotic activity in human blood neutrophils after 24 hrs; type: functional; design: concentration or dose not given beside the values; how it was run: as §1

Structure (SMILES)	IC50 [1]	C50 [2]	Activity [3]	logP [4]	Activity [5]	Activity [6]
COc1ccc(CN2C(=O)[C@@H]3C4C=CC(CC4)[C@@H]3C2=O)cc1	67 µM					
Cc1cccc(C)c1N1C(=O)c2nccnc2C1=O	18 µM	59 µg/mL	50.1%	2.7	42.03%	28%
O=C1c2cccnc2C(=O)N1Cc1ccccc1	> 100 µM					
CCN1C(=O)[C@@H]2C3C=CC(CC3)[C@@H]2C1=O	> 100 µM			0.8		
O=C1[C@@H]2C3C=CC(CC3)[C@@H]2C(=O)N1Cc1ccc(Cl)cc1	51 µM					
O=C1c2nccnc2C(=O)N1c1ccc(C(F)(F)F)cc1	80 µM					
COc1ccc(CN2C(=O)c3nccnc3C2=O)cc1	> 100 µM					
O=C1[C@@H]2C3C=CC(CC3)[C@@H]2C(=O)N1C12CC3CC(CC(C3)C1)C2	14 µM	69 µg/mL	68.11%	2.2	53.2%	35.5%
CC(C)c1cccc(C(C)C)c1N1C(=O)c2ccccc2C1=O	23 µM		39.1%	5.1	30.2%	15.56%
O=C1[C@@H]2C3C=CC(CC3)[C@@H]2C(=O)N1c1ccccc1	67 µM					
O=C1[C@@H]2C3C=CC(CC3)[C@@H]2C(=O)N1c1ccc(C(F)(F)F)cc1	75 µM					
O=C1c2cccnc2C(=O)N1c1ccc(C(F)(F)F)cc1	87 µM					
CC(C)c1cccc(C(C)C)c1N1C(=O)c2cccnc2C1=O	21 µM		41.62%	4.6	32.77%	19.1%
C[C@H](c1ccccc1)N1C(=O)c2cccnc2C1=O	81 µM					
CC(C)c1cccc(C(C)C)c1N1C(=O)c2nccnc2C1=O	20 µM		46.11%	4.2	38.1%	24.07%
Cc1cccc(C)c1N1C(=O)[C@@H]2C3C=CC(CC3)[C@@H]2C1=O	13 µM	53 µg/mL	67.98%	3.1	53.2%	38.4%
COc1ccc(CN2C(=O)c3cccnc3C2=O)cc1OC	> 100 µM					
COc1ccc(CN2C(=O)[C@@H]3C4C=CC(CC4)[C@@H]3C2=O)cc1OC	63 µM					
O=C1c2nccnc2C(=O)N1C12CC3CC(CC(C3)C1)C2	18 µM		54.05%	1.8	45.1%	30.01%

Structure (SMILES)	IC50 [1]	C50 [2]	Activity [3]	logP [4]	Activity [5]	Activity [6]
CCN1C(=O)c2cccnc2C1=O	> 100 µM					
CCN1C(=O)c2nccnc2C1=O	> 100 µM					
O=C1[C@@H]2C3C=CC(CC3)[C@@H]2C(=O)N1CCc1ccccc1	87 µM			2.5		
C[C@H](c1ccccc1)N1C(=O)[C@@H]2C3C=CC(CC3)[C@@H]2C1=O	43 µM					
C[C@@H](c1ccccc1)N1C(=O)c2ccccc2C1=O	> 100 µM					
O=C1c2nccnc2C(=O)N1c1ccccc1	71 µM					
O=C1c2ccccc2C(=O)N1CCc1ccccc1	100 µM					
O=C1c2cccnc2C(=O)N1CCc1ccccc1	> 100 µM					
CC(C)(C)N1C(=O)c2nccnc2C1=O	32 µM		33.91%	0.9	27.6%	12%
O=C1c2cccnc2C(=O)N1Cc1ccc(Cl)cc1	95 µM					
O=C1c2ccccc2C(=O)N1Cc1ccccc1	100 µM					
C[C@@H](c1ccccc1)N1C(=O)[C@@H]2C3C=CC(CC3)[C@@H]2C1=O	49 µM					
O=C1c2nccnc2C(=O)N1Cc1ccc(Cl)cc1	88 µM					
O=c1[nH]cc(F)c(=O)[nH]1 [FLUOROURACIL]	0.2 µM					
O=C1c2nccnc2C(=O)N1c1ccc(Cl)cc1	86 µM					
CC(C)c1cccc(C(C)C)c1N1C(=O)[C@@H]2C3C=CC(CC3)[C@@H]2C1=O	16 µM		59.2%	4.6	49.11%	32.4%
COc1ccc(CN2C(=O)c3nccnc3C2=O)cc1OC	> 100 µM					
CC(C)(C)N1C(=O)[C@@H]2C3C=CC(CC3)[C@@H]2C1=O	27 µM		35.64%	1.3	29.76%	12.82%
O=C1c2nccnc2C(=O)N1CCc1ccccc1	> 100 µM					

Structure (SMILES)	IC50 [1]	C50 [2]	Activity [3]	logP [4]	Activity [5]	Activity [6]
CCCCCc1ccc(N2C(=O)c3nccnc3C2=O)cc1	16 µM	42 µg/mL	60%	3.8	49.2%	31.1%
O=C1c2cccnc2C(=O)N1c1ccccc1	72 µM					
CCCCCc1ccc(N2C(=O)[C@@H]3C4C=CC(CC4)[C@@H]3C2=O)cc1	10 µM	31 µg/mL	70.01%	4.2	58.06%	39.11%
O=C1c2nccnc2C(=O)N1Cc1ccccc1	> 100 µM					
O=c1c(O)c(-c2ccc(O)c(O)c2)oc2cc(O)cc(O)c12 [QUERCETIN]			71.3%		49.9%	39.9%
O=C1c2cccnc2C(=O)N1C12CC3CC(CC(C3)C1)C2	18 µM		56.1%	2.3	46%	31.1%
O=C1c2ccccc2C(=O)N1c1ccccc1 [N-PHENYL-PHTHALIMIDE]	82 µM					
C[C@@H](c1ccccc1)N1C(=O)c2cccnc2C1=O	92 µM					
O=C1[C@@H]2C3C=CC(CC3)[C@@H]2C(=O)N1Cc1ccccc1	74 µM			2.3		
O=C1[C@@H]2C3C=CC(CC3)[C@@H]2C(=O)N1c1ccc(Cl)cc1	77 µM					
Cc1cccc(C)c1N1C(=O)c2cccnc2C1=O	20 µM	64 µg/mL	44.16%	3.2	35%	22.21%
C[C@H](c1ccccc1)N1C(=O)c2nccnc2C1=O	79 µM					
COc1ccc(CN2C(=O)c3cccnc3C2=O)cc1	> 100 µM					
CC(C)(C)N1C(=O)c2cccnc2C1=O	33 µM		30.23%	1.4	25.07%	11%
CCCCCc1ccc(N2C(=O)c3cccnc3C2=O)cc1	18 µM	49 µg/mL	57.87%	4.3	47.05%	32.11%
O=C1c2ccccc2C(=O)N1C12CC3CC(CC(C3)C1)C2	20 µM		42.01%	2.7	34.66%	21.11%
O=C1c2cccnc2C(=O)N1c1ccc(Cl)cc1	92 µM					
C[C@@H](c1ccccc1)N1C(=O)c2nccnc2C1=O	85 µM					
